A word on the T/C: it is the result in the treated group divided by that in the control group, in per cent.

Activity calls are given as the source filed them. The calls are words filed in the database; no cut-off is given here.

For one data set, the system named is Mus musculus. As to the kind of experiment: Toxicity in human CWR22Rv1 cells xenografted SCID mouse assessed as effect on body weight at 20 mg/kg, ip dosed once daily for 5 days per week for 28 days. Type of data set: organism-based. On the set-up: dose 20 mg/kg, route intraperitoneal. Particulars: in vivo. The method, boiled down: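 Castrated male SCID mice carried subcutaneous CWR22Rv1 tumors (1 × 10⁶ cells implanted) and were randomized at ~100 mm³, n = 6/group. Dosing was ip 20 mg/kg once daily, 5 days/week for 28 days, in 40% β-cyclodextrin in ddH₂O, against vehicle. Body weight was monitored throughout as a surrogate toxicity marker.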
(In general: In xenograft studies the graft and the host belong to different species.)

Data set [1] has as its system LNCaP. As to the kind of experiment: Reduction in cell viability in human LNCAP cells in presence of Mnk1 siRNA at 2.5 uM and 5 uM after 72 hrs by MTT assay. The format is functional, cell-based. In a few lines:
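LNCaP cells in RPMI 1640 with 10% FBS were transfected with 100 nM Mnk1 siRNA (Lipofectamine 2000) for 18 h, with scrambled siRNA as control. After two PBS washes they were returned to growth medium, dosed 24 h later, and harvested after 72 h. Viability was read by MTT and normalized to control cells, as mean ± SEM of three independent experiments.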
(In general: Formazan colour is commonly taken as a measure of viable cells.)

The subject of data set [2] is CWR22R. As to the kind of experiment: Antitumor activity against human CWR22Rv1 cells xenografted in SCID mouse assessed as reduction in cyclin D1 protein expression at 20 mg/kg, ip dosed once daily for 5 days per week for 28 days by SDS-PAGE and Western blotting method. Also on record: dose 20 mg/kg. The format is functional, organism-based. In a few lines: (§1)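 CWR22Rv1 cells (1 × 10⁶) implanted subcutaneously in male SCID mice, castrated; at ~100 mm³ tumors, randomized (n = 6/group) to vehicle (40% β-cyclodextrin in ddH₂O) or drug ip in same vehicle once daily, 5 days/week for 28 days. Tumor lysates made in RIPA buffer, 50 μg protein from pooled samples (n = 6) on 10% SDS–PAGE, immunoblotted; GAPDH as loading control.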

The test system of data set [3] is CWR22R. As to the kind of experiment: Antitumor activity against human CWR22Rv1 cells xenografted in SCID mouse assessed as reduction in peIF4E protein expression at 20 mg/kg, ip dosed once daily for 5 days per week for 28 days by SDS-PAGE and Western blotting method. On the set-up: dose 20 mg/kg. Type of data set: functional, organism-based. The method, boiled down: as §1

A short description of data set [4]: Antitumor activity against human CWR22Rv1 cells xenografted in SCID mouse assessed as inhibition of tumor growth at 20 mg/kg, ip dosed once daily for 5 days per week for 28 days. Particulars: 22Rv1, ip, route intraperitoneal, read-out: TGI. The format is functional, CWR22R.
The test system of data set [5] is CWR22R. As to the kind of experiment: Antitumor activity against human CWR22Rv1 cells xenografted in SCID mouse assessed as reduction in fAR protein expression at 20 mg/kg, ip dosed once daily for 5 days per week for 28 days by SDS-PAGE and Western blotting method. The format is functional, organism-based. Also on record: dose 20 mg/kg. The method, boiled down: as §1

The nature of data set [6]: Antitumor activity against human CWR22Rv1 cells xenografted in SCID mouse assessed as tumor growth at 20 mg/kg, ip dosed once daily for 5 days per week for 28 days. The following applies: route intraperitoneal. Type of data set: functional, CWR22R. The method, boiled down: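 Castrated male SCID mice carrying subcutaneous CWR22Rv1 tumors (1 × 10⁶ cells implanted; ~100 mm³ at randomization, n = 6/group) given ip drug in 40% β-cyclodextrin/ddH₂O once daily, 5 days/week for 28 days; vehicle controls. Tumor volume followed; %T/C = median treated volume/median control volume at day 28 × 100. Body weight tracked as toxicity marker.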

Data set [7] concerns CWR22R. As to the kind of experiment: Antitumor activity against human CWR22Rv1 cells xenografted in SCID mouse assessed as reduction in Bcl2 protein expression at 20 mg/kg, ip dosed once daily for 5 days per week for 28 days by SDS-PAGE and Western blotting method. The format is functional, organism-based. Also on record: dose 20 mg/kg. The method, boiled down: as §1
Data set [8] concerns LNCaP. As to the kind of experiment: Reduction in cell viability in human LNCAP cells at 5 uM after 72 hrs by MTT assay. The format is functional, cell-based. In a few lines: (§2)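 LNCaP cells transfected with 100 nM AR and/or Mnk1 siRNA (or scrambled control) by lipofection for 18 h, washed twice with PBS, returned to growth medium; drug added 24 h later, viability read by MTT after 72 h. Untransfected cells treated alike. Knockdown confirmed by immunoblot; three independent experiments, normalized to control cells.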

In data set [9] the test system is LNCaP. As to the kind of experiment: Reduction in cell viability in human LNCAP cells in presence of AR siRNA at 2.5 uM and 5 uM after 72 hrs by MTT assay. The format is functional, cell-based. The method, boiled down:
as §2

Data set [10] has as its system CWR22R. As to the kind of experiment: Antitumor activity against human CWR22Rv1 cells xenografted in SCID mouse assessed as reduction in Mnk1/2 protein expression at 20 mg/kg, ip dosed once daily for 5 days per week for 28 days by SDS-PAGE and Western blotting method. Type of data set: functional, organism-based. Also on record: dose 20 mg/kg. The method, boiled down:
as §1

The subject of data set [11] is CWR22R. As to the kind of experiment: Antitumor activity against human CWR22Rv1 cells xenografted in SCID mouse assessed as increase in Bad protein expression at 20 mg/kg, ip dosed once daily for 5 days per week for 28 days by SDS-PAGE and Western blotting method. Type of data set: functional, organism-based. On the set-up: dose 20 mg/kg. In a few lines: as §1
Data set [12] deals with CWR22R. As to the kind of experiment: Antitumor activity against human CWR22Rv1 cells xenografted in SCID mouse assessed as reduction in AR-V7 protein expression at 20 mg/kg, ip dosed once daily for 5 days per week for 28 days by SDS-PAGE and Western blotting method. On the set-up: dose 20 mg/kg. Type of data set: functional, organism-based. The method, boiled down: as §1

In the case of `CC1=C(/C=C/C(C)=C/C=C/C(C)=C\C(=O)Nc2cccc(F)c2)C(C)(C)CCC1n1ccnc1` (stereo not drawn), the Activity entry in the data set with Mus musculus is “Non-toxic”. In addition, the outcome with LNCaP [1], with CWR22R [2], in the data set on CWR22R [3], in the data set on CWR22R [5], with CWR22R [7] and in the data set with LNCaP [8] was Active. Further, the outcome in the data set with LNCaP [9], in the data set on CWR22R [10], in the data set on CWR22R [11] and with CWR22R [12] was Active. Also, in [4], the inhibition in vivo at 20 mg/kg came to 61.2%. The T/C in data set [6] stood at 38.8%.
